RGS4 pot – potentiators or activators of RGS4; HEK293 M3R/inducible RGS4, carbachol calcium flux Fluo4; stronger effect = lower value; hit rate 0.92% among 310,000; B-score at 10 µM;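 active = B-score of the integrated calcium signal more than 4 SD below the library mean, with starting fluorescence not abnormally high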;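 also: negative B-score means reduced calcium response which marks RGS4 activation or potentiation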
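System – HEK293 FlpIn-TREx cells, stable M3R, doxycycline-inducible RGS4 · Reagent – ECmax carbachol challenge · Times – compound preincubation 20 min at room temperature before agonist · Technique – Fluo4 fluorescence kinetic imaging of calcium · Measure – B score of integrated Fluo4 ratio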
MrgX1 antag – antagonists of human MrgX1 receptor. Q96LB2. MRGX1-HEK293 calcium flux, Fluo-4, BAM8-22 antagonism; stronger effect = lower value. B-score at 10 µM. hit rate 1.3% among 310,000;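 active = calcium-response B-score plate-corrected more than 3 library SD below zero, starting fluorescence within 5 deviations, no agonist response on first addition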;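 also: peak minus trough fluorescence over baseline after final BAM8-22 challenge near maximal dose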
Target sequence (Q96LB2 whole entry, looked up): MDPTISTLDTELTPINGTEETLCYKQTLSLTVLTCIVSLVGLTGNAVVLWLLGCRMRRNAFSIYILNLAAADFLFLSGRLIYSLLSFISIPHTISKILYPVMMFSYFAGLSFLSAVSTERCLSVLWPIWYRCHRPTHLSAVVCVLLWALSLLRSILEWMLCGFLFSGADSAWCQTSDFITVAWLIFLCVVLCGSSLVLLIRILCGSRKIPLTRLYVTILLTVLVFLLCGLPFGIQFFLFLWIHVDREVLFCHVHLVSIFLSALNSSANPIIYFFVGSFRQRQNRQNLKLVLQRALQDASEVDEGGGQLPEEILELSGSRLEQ
MrgX1 ag – human MrgX1 receptor agonism, primary screen. AID 588627. Q96LB2. B-score at 10 µM. hit rate 0.44% among 310,000. MrgX1-HEK293 cells, Fluo-4 calcium fluorescence, agonist mode; stronger effect = higher value;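 active = calcium response B-score plate-corrected fluorescence ratio at least 3 library SD, with starting fluorescence B-score inside 5 SD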
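System: HEK293 cells stably expressing human MrgX1 receptor; Dosing: test compound in the initial addition of three; Schedule: overnight plating, then 30 min 37 °C plus 30 min room-temperature dye loading; Detection: kinetic calcium dye fluorescence, Fluo-4 NW; Controls: per-plate positive and negative controls for Z′ factor.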
MrgX1 allo act – human MrgX1 positive allosteric modulation, primary screen; hit rate 0.63% among 310,000; MrgX1-HEK293, Fluo-4 calcium flux, FDSS; stronger effect = higher value; B-score at 10 µM; Q96LB2; AID 588675;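 active = plate-corrected calcium response at least 3 library SD above typical, normal starting fluorescence, not activating the receptor alone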;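 also: compound read alongside a low EC10 to EC30 dose of BAM8-22 agonist; peak minus trough fluorescence over baseline measured at the second addition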
RGS4 block – human RGS4 inhibition. HEK293 M3R/RGS4 inducible, Fluo-4 calcium flux; stronger effect = higher value; triggered by carbachol at its EC20. B-score at 10 µM. hit rate 0.45% among 310,000;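 active = B-score, a plate-corrected calcium signal, over three deviations above library mean, with baseline fluorescence within five deviations of library mean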;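 also: RGS4 expression induced by doxycycline in cells with stable M3 receptor; B-score is computed from the integrated fluorescence ratio over baseline after carbachol; higher B-score means a larger calcium signal and so more RGS4 inhibition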
Target sequence (P49798 whole entry, looked up): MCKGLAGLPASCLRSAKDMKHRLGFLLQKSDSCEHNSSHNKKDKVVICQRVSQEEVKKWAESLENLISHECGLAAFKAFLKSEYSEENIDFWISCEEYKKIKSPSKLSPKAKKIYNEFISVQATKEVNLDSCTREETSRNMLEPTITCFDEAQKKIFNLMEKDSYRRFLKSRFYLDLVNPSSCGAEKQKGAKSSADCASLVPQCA
RGS4 activ val – confirmation of RGS4 activators; shares compounds with RGS4 pot; HEK293 M3R/RGS4 inducible, carbachol calcium flux Fluo4; inhibition, % at 10 µM; hit rate 89% among 1,100;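 active = inhibition above 3 SD of the buffer control wells, cut at about 41% in these data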;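 also: signal is the integrated peak-minus-minimum Fluo4 fluorescence over baseline ratio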
M3R Ca counter – RGS4 activator counter-screen hit in non-induced cells. shares compounds with RGS4 pot. HEK293 M3R non-induced RGS4, Fluo4 calcium flux; after carbachol challenge at its EC90. inhibition, % at 10 µM. hit rate 82% among 1,100. AID 602283;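 active = inhibition exceeding 3 SD of buffer-only control wells, cut at about 26% in these data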;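 also: percent drop in integrated peak-minus-baseline over baseline Fluo4 ratio after carbachol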
Hits are given with their value; n = inactive; x = no result shown. This is a sample that favours compounds with a hit; in the whole collection about 3.5% have one here.

SMILES	RGS4 pot	MrgX1 antag	MrgX1 ag	MrgX1 allo act	RGS4 block	RGS4 activ val	M3R Ca counter
CC1CCN(c2ccc3c(c2)S(=O)(=O)c2ccccc2C3=O)CC1	-8.2	n	n	n	n	68	65
CC(C(=O)Nc1ccccc1C(=O)O)n1c(C(F)(F)F)nc2ccccc21 (configuration not stated)	n	n	n	n	n	x	x
Cn1c(=O)c2[nH]c(SCC(=O)c3ccc(F)cc3)nc2n(C)c1=O	n	n	n	n	n	x	x
Cc1nn(Cc2ccc(C(=O)Nc3ccc(C(=O)OC(C)C)cc3)o2)c(C)c1Cl	-9.6	n	n	n	n	92	79
O=C(NC1CCCCC1)C(c1ccccc1)N1CCCC1 (configuration not stated)	-8.8	n	n	n	n	94	64
Cc1cccc(NC(=O)C(=O)C2C(=O)Nc3ccccc32)c1 (configuration not stated)	n	n	n	n	n	x	x
Cc1c(C(=O)OCCN2CCCCC2)oc2ccccc12	-11	n	n	n	n	94	91
COc1ccccc1N(CC(=O)NC1CC2CCC1C2)S(=O)(=O)c1ccc(C)cc1 (configuration not stated)	n	n	n	n	n	x	x
O=C(C1CCC(CNS(=O)(=O)c2cccs2)CC1)N1CCN(c2ccc(Cl)cc2)CC1 (configuration not stated)	n	n	n	n	n	x	x
Cc1ccc(Sc2ccc(N)cc2C#N)cc1	-8.8	n	n	n	n	83	42
Cc1ccc(Oc2ccc(NC(=O)Cn3ccsc3=N)cc2)cc1	-8.8	n	45	n	n	89	52
CCOC(=O)C1(Cc2ccc(Cl)cc2)CCN(Cc2cn(CC)nc2C)CC1	n	n	n	n	n	x	x
C(=N\c1nc2ccccc2n1Cc1ccccc1)/c1cccs1	-9.8	n	n	n	n	76	41
COc1ccccc1C(CNC(=O)C(C)(C)Oc1ccc(Cl)cc1)N1CCCC1 (configuration not stated)	-8.8	n	n	n	n	90	26
Cc1nn(-c2ccccc2)c(C)c1NC(=O)COC(=O)c1ccc(O)cc1O	-10	n	n	n	n	52	n
CCN=c1scc(-c2ccc3c(c2)NC(=O)CO3)n1N=C1CCCC1	n	n	n	n	n	x	x
COc1ccccc1NC(=O)C1=C(C)Nc2nc(-c3ccc(N(C)C)cc3)nn2C1c1ccncc1 (configuration not stated)	x	n	n	n	x	x	x
CCN(CC)CCCNC(=O)c1cc2c(Cl)nc3ccccc3c2s1	-7.7	n	n	n	n	68	84
Nc1nonc1-n1nnc(C(=O)N/N=C/c2ccccc2Br)c1CN1CCCC1	n	n	n	n	n	x	x
CCOC(=O)N1CCC(N2CCCC(C(=O)c3cc(C)c(OC)c(C)c3)C2)CC1 (configuration not stated)	-8.1	n	n	n	n	79	35
Cn1c(=O)c2c(nc(CN3CCc4ccccc4C3)n2Cc2ccc(Cl)cc2)n(C)c1=O	n	n	n	n	n	x	x
Cc1ccc(-n2nc(C)cc2Nc2ncc(Cl)cc2Cl)cc1	-8.7	n	n	n	n	92	74
O=[N+]([O-])c1ccc(O)c(C=Nc2ccc3c(c2)OCCO3)c1	n	n	n	n	n	x	x
CCC(=O)c1ccc(OCC(O)CNC2CCCC2)cc1 (configuration not stated)	n	n	n	n	n	x	x
CSc1ccc(S(=O)(=O)NCC(=O)OCC(=O)N2CCCCC2C)cc1[N+](=O)[O-] (configuration not stated)	n	n	n	n	n	x	x
SMILES	RGS4 pot	MrgX1 antag	MrgX1 ag	MrgX1 allo act	RGS4 block	RGS4 activ val	M3R Ca counter
CCOC(=O)c1cnc2ccccc2c1NCc1ccco1	-9.7	n	n	n	n	94	92
O=c1c2ccccc2nc(/C=C/c2cccnc2)n1CCc1ccccc1	-9.7	n	n	n	n	56	n
COc1ccc(C(=O)c2cn[nH]c2-c2cc(Cl)ccc2O)cc1	n	n	n	n	n	x	x
Cc1ccc(SCCNS(=O)(=O)c2ccc(F)cc2)cc1	n	n	n	n	n	x	x
CCC(C)NC(=O)c1ccccc1-c1nc2ccccc2[nH]1 (configuration not stated)	n	n	n	n	n	x	x
CCOc1ccc2c(c1)sc(N)[n+]2Cc1cc(C)cc2cccnc12	-11	n	n	n	n	90	46
FC(F)(F)c1cccc(NCc2n[nH]c(=S)n2C2CCCCC2)c1	-8.4	n	n	n	n	85	52
COc1cccc(-c2nc(N3CCCCC3)c3ccccc3n2)c1O	-8.8	n	n	n	n	92	91
CCn1c(SCC(=O)Nc2nc(C)c(C)s2)nc2cccnc21	n	n	n	n	n	x	x
CCN(CC(=O)Nc1ccccc1OC)C(=O)c1cc(-c2ccccc2)nn1-c1ccccc1	-7.8	n	n	n	n	92	67
CCN(CC)CCn1c(=N)n(CC(=O)c2ccc(Br)s2)c2ccccc21	-7.8	n	n	n	n	58	84
CCOc1ccc(C(=O)NCC2CCN(CC3CCCCC3)CC2)cc1	n	x	x	x	n	x	x
CCOc1ccc(S(=O)(=O)Nc2ncn[nH]2)cc1	n	n	n	n	n	x	x
CN1CCN(c2ncnc3c2c(-c2ccccc2)cn3-c2ccc(F)cc2)CC1	n	n	n	n	n	x	x
Cc1ccc(S(=O)(=O)NC(C(=O)Oc2ccc3c(C)c(Cl)c(=O)oc3c2)c2ccccc2)cc1 (configuration not stated)	n	n	n	n	n	x	x
O=C1C([N+](=O)[O-])=C(O)c2cccc3cccc1c23	n	n	n	n	n	x	x
CC(C)c1nc(N2CCN(C(=O)c3ccccc3)CC2)c(C#N)c2c1COC(C)(C)C2	-8.8	n	n	n	n	45	84
Cc1cc(Cl)c(S(=O)(=O)N2CCN(c3ccccn3)CC2)cc1OCC(=O)NC1CCCCC1	-8	n	n	n	n	92	75
O=C(C1CCCO1)N1CCN(c2ccccn2)CC1 (configuration not stated)	n	n	n	n	n	x	x
O=C(NC(=S)NNC(=O)c1ccccc1O)c1ccc(F)cc1	n	n	n	n	n	x	x
Cc1c(C(=O)OC(C)CCN(C)C)oc2ccccc12 (configuration not stated)	-11	n	n	n	n	93	82
O=C(COC(=O)c1cc(S(=O)(=O)N2CCOCC2)ccc1O)NCCc1ccccc1	-9.5	n	n	n	n	n	n
CCOC(=O)CSc1[nH]c2cc(OC)ccc2c1[N+](=O)[O-]	n	n	n	n	n	x	x
Cc1cc(N2CCCCC2)n2ncc(-c3ccccc3)c2n1	-8.1	n	n	n	n	94	87

Screens as filed in PubChem.
